Data published in article PMC4867259 (Free radical biology & medicine, 2016).
Values belong to the molecule of their own block, whether it stands above or below them.

How the values were obtained:
[1] = target: T1, DEGS1 (Homo sapiens, UniProt O15121); test: In vitro DEGS assay with HCT-116 cell homogenates; assay type: biochemical
T1 sequence (O15121 1-323): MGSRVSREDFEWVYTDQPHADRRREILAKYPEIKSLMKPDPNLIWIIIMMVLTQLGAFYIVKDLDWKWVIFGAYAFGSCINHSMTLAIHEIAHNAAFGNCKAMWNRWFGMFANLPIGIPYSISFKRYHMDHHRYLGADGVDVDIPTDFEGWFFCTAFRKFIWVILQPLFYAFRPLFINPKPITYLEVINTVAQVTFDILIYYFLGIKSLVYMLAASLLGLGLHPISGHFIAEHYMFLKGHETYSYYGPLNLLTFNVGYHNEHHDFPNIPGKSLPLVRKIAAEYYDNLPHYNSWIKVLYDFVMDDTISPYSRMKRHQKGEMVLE
Summary of the method: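 HCT-116 cells were treated for 1 or 2 h with test compound, reference inhibitor or DMSO. Cells were homogenized in 5 mM Hepes (pH 7.4) with 50 mM sucrose and kept 10 min on ice, and unbroken cells were removed at 250 × g for 5 min at 4 °C. Homogenate was incubated with 2 mM NADH and 10 μM C8:0-dihydroceramide substrate for 1 h at 37 °C. Lipids were extracted and C8:0-Cer and C8:0-SM quantified by LC-MS/MS; n = 3 independent experiments.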

[2] = target: T2, human recombinant 5-LOX (Homo sapiens, UniProt P09917); test: 5-LOX activity, ferrous oxidation-xylenol orange; assay type: biochemical
T2 sequence (P09917 1-674): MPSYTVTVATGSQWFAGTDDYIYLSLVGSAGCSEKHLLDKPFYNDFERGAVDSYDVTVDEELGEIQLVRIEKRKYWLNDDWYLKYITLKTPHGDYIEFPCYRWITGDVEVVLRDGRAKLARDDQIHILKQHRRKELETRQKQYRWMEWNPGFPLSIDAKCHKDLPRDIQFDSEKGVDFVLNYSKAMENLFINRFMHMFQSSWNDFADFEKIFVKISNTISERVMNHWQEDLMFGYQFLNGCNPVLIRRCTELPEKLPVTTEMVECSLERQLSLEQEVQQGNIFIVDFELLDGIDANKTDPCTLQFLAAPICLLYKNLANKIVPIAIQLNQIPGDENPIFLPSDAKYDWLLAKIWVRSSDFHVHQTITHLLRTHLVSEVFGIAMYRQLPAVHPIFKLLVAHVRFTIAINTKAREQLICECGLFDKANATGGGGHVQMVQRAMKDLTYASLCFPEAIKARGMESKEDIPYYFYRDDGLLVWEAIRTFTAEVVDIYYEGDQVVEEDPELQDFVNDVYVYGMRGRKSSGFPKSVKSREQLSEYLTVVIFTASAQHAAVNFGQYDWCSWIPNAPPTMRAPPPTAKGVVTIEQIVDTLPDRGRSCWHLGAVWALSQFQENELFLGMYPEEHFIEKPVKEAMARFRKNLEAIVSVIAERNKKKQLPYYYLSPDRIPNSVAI

[3] = target: T3, human recombinant COX-2 (Homo sapiens, UniProt P35354); test: COX-2 enzyme activity assay; assay type: biochemical
T3 sequence (P35354 18-604): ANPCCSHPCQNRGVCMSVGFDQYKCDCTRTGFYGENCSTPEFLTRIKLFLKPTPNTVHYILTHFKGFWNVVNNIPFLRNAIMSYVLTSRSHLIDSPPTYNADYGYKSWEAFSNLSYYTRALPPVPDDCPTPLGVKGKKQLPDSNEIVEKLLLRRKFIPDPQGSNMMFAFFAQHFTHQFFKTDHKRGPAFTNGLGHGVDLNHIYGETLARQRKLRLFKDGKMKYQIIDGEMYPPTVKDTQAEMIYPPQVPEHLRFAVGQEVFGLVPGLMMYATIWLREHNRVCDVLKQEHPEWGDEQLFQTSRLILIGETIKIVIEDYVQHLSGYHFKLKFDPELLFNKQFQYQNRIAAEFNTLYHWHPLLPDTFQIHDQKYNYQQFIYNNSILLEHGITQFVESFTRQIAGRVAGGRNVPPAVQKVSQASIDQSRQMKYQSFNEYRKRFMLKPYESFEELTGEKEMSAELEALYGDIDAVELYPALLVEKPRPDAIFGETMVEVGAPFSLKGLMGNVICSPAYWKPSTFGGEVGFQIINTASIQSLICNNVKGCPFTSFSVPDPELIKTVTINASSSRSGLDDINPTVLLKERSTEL
Summary of the method: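 Test compound was preincubated with enzyme in 0.1 M Tris (pH 8.0) containing 5 mM EDTA, 2 mM phenol and 1 µM hematin. Arachidonic acid (5 µM final) was added for 2 min, and 0.1 M HCl stopped the reaction. Stannous chloride in 0.1 M HCl reduced PGG2/PGH2 to PGF2α, quantified by ELISA. IC50 values are mean ± SEM of four or more independent experiments.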

[4] = system: HCT-116 cells; test: Sphingolipid levels by LC-MS/MS; assay type: cell-based, human
Summary of the method: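 Treated HCT-116 pellets were extracted in methanol/chloroform/water with internal standards (C12:0- and C25:0-ceramide, C17-sphingosine, C17-sphinganine, C12:0-SM), tip-sonicated 20 s, and incubated overnight at 48 °C. An aliquot was taken for total choline phospholipids (enzymatic colorimetric assay). The remainder was hydrolysed with methanolic KOH (37 °C, 2 h) and dried under N2. Positive-mode MRM LC-MS/MS was run, ceramides/sphingoid bases on C18 and SMs on C8; vs DMSO controls, n ≥ 3.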

[5] = target: T4, DEGS (Rattus norvegicus, UniProt Q5XIF5); test: DEGS assay with rat liver microsomal fraction; assay type: biochemical; settings: rat liver microsomal fraction as source of DEGS; data not shown
T4 sequence (Q5XIF5 1-323): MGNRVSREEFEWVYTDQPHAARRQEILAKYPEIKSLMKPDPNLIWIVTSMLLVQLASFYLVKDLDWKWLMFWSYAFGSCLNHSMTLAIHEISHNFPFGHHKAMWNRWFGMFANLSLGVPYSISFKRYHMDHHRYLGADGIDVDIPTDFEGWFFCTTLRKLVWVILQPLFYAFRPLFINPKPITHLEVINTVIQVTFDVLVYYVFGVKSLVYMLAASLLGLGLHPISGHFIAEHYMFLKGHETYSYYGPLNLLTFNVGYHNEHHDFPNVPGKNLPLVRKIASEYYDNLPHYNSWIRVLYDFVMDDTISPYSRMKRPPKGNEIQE

[6] = system: HCT-116 cells; test: Western blotting of LC3-II, caspase-9 and PARP; assay type: cell-based, human; settings: 20 μM for 24 h
Summary of the method: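 HCT-116 lysates were prepared in Tris-EDTA with 1% SDS, 2 mM Na3VO4 and protease inhibitors, and protein was quantified by BCA. Equal protein was resolved by SDS-PAGE and probed for LC3, caspase-9, PARP-1 and actin. Caspase-9 activation and PARP cleavage served as apoptosis read-outs and LC3-II as the autophagy read-out. Blots are representative of three or more independent experiments.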

[7] = system: DEGS-1 protein expression in HCT-116 cells; test: Western blotting of DEGS-1 protein expression; assay type: cell-based, human; settings: 10 or 20 μM for 8 or 16 h
Summary of the method: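 HCT-116 cells were lysed in Tris-EDTA buffer with 1% SDS, 2 mM Na3VO4 and protease inhibitors. Protein was measured by BCA, and equal amounts were resolved by SDS-PAGE and immunoblotted with anti-DEGS-1 antibody.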

[8] = system: HT-29 cells; test: MTT cell viability assay, HT-29; assay type: cell-based, human; settings: time- and dose-dependent
Summary of the method: (§1)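 Cells were grown with 10% FBS at 37 °C and 5% CO2: HCT-116 in McCoy's 5A, HT-29 in DMEM. Cells were exposed to test compound at indicated concentrations and times, and viability was read by MTT (mitochondrial dehydrogenase activity) relative to DMSO controls. […] Values are mean SD of at least three independent experiments.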

[9] = system: HCT-116 cells; test: Annexin V / propidium iodide apoptosis, flow cytometry; assay type: cell-based, human; settings: 20 μM for 24 h, compared with DMSO-treated controls
Summary of the method: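 HCT-116 cells were grown in McCoy's 5A with 10% FBS at 37 °C and 5% CO2. After treatment, floating and attached cells were pooled and stained with an annexin V–fluorescein/propidium iodide kit. Flow cytometry read apoptosis from annexin V (Ex 488, Em 518 nm) and necrosis from PI (Ex 488-540, Em 617 nm). Data are representative of three or more independent experiments.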

[10] = system: HCT-116 cells; test: MTT cell viability assay, HCT-116; assay type: cell-based, human; settings: time- and dose-dependent
Summary of the method: as §1

[11] = system: colon tumorigenesis induced by AOM and DSS; test: AOM/DSS-induced colon tumorigenesis in mice; assay type: in vivo, male Balb/c mice; settings: 0.022% in diet

inhibition of DEGS1 enzyme activity ([1]; 1 μM, 1 or 2 h treatment of HCT-116 cells): ~ 95%
SMILES: CCCCCCCCCCCCCC1=C([C@@H](O)[C@H](CO)NC(=O)CCCCCCC)C1 [C8-CPPC, C8-cyclopropenylceramide, reference compound]

IC50 [2]: > 50 µM | IC50 [3]: > 50 µM
SMILES: Cc1c(O)cc2c(c1C)O[C@](C)(CCC[C@H](C)CCC[C@H](C)CCCC(C)C)CC2 [γT, γ-tocopherol]
inhibition of 5-LOX at 50 μM [2]: neither γT nor δT at 50 μM inhibited COX-2 or 5-LOX | inhibition of COX-2 at 50 μM [3]: neither γT nor δT at 50 μM inhibited COX-2

SMILES: Cc1cc(O)cc2c1O[C@](C)(CCC[C@H](C)CCC[C@H](C)CCCC(C)C)CC2 [δT, δ-tocopherol]
inhibition of 5-LOX at 50 μM [2]: neither γT nor δT at 50 μM inhibited COX-2 or 5-LOX | inhibition of COX-2 at 50 μM [3]: neither γT nor δT at 50 μM inhibited COX-2

inhibition of DEGS enzyme activity [5]: failed to inhibit the enzyme activity | inhibition of DEGS1 enzyme activity ([1]; 20 μM, 1 h pre-incubation of HCT-116 cells): ~ 38% | inhibition of DEGS1 enzyme activity ([1]; 20 μM, 2 h pre-incubation of HCT-116 cells): ~ 47%
SMILES: Cc1cc(O)cc2c1O[C@](C)(CCC[C@H](C)CCC[C@H](C)CCCC(C)C(=O)O)CC2 (some centres unmarked) [δT-13’-COOH]
C16:0-Cer ([4]; 20 μM, 2 h incubation, compared with solvent controls): significant decrease | sphingomyelin species and total SMs ([4]; 10 or 20 μM, 1-16 h): persistent decrease | total dihydroceramides, individual dhCers and dihydrosphingosine ([4]; 10 or 20 μM, after 1-2 h treatment, compared with controls): dose-dependently increased | LC3-II, a marker of autophagy [6]: increase of LC3-II | effect on DEGS-1 protein expression [7]: no effect | cell viability [8]: decreased the viability | apoptosis (annexin V staining) [9]: induced early and late-stage apoptosis | cell viability [10]: decreased the viability

effect on food intake ([11]; compared with the control diet): no effect
SMILES: C/C(=C\CC/C(C)=C/CC[C@]1(C)CCc2cc(O)cc(C)c2O1)CC/C=C(\C)C(=O)O [δTE-13’-COOH]
LC3-II, a marker of autophagy [6]: increase of LC3-II | effect on body weight ([11]; compared with the control diet): no effect | decrease in number of large tumors (> 2 mm^2) ([11]; compared with controls, p < 0.05): 58% | colon tumors per mouse ([11]; mean ± SEM, n = 15-17, p < 0.01 vs control diet (4.7 ± 0.3)): 3.1 ± 0.3 tumors per mouse | cell viability [8]: decreased the viability | apoptosis (annexin V staining) [9]: induced early and late-stage apoptosis | cell viability [10]: decreased the viability
